High-throughput results as filed in PubChem BioAssay.
Shown is part of a subset that was picked to be rich in hits.
PostGolgi yeast – growth inhibition of a yeast mutant, post-Golgi transport screen; AID 739; post-Golgi transport phenotypic cell assay; inhibition, % at 10 µM; 0.9% of 98,000 active;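 also: yeast cells grown in 1536-well plates; yeast grown about 18 h at 30C before absorbance read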
Yeast growth inh – yeast BB579 growth reduction in restrictive medium | inhibition, % at 10 µM | S. cerevisiae BB579 growth, OD615, 48 h | AID 804 | 0.51% of 140,000 active;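 active = inhibition above a set limit, 3 SD over the mean compound inhibition, cut at about 44% in these data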
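test system = yeast BB579 (DeaD) | buffer or medium = restrictive CSMM-D medium | doses = single compound dose of 10 µM, 0.25% DMSO final | times = 4 h preincubation and 48 h exposure at 30 °C | technique = culture absorbance at 615 nm | benchmarks = amphotericin B 10 µg/mL, positive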
PostGolgi ctrl – inhibits growth of the yeast control strain. 5% of 98,000 active. inhibition, % at 10 µM. efflux-deficient yeast background strain, growth absorbance A615, 16 h
Yeast lifespan up – extends the lifespan of yeast. S. cerevisiae growth with nicotinamide, OD615; deaD strain in restrictive glucose medium. inhibition of the nicotinamide effect, % at 10 µM. 0.68% of 130,000 active;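 active = inhibition above a set limit, placed 3 SD over the median of all compounds, cut at about 26% in these data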;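 also: 0% = nicotinamide-treated wells and 100% = cells grown without nicotinamide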
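Material: Modified budding yeast, DeaD strain | Medium: Restrictive glucose medium | Probe or stimulus: 1.5 mM nicotinamide | Dosing: Single dose 10 µM compound, 0.25% DMSO | Times: 48 h at 30 °C | Technique: OD615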
* marks the source's active call; other numbers are inactive results; . = no result given. Rule as the data show it, unless noted: active = inhibition above about 30%; inactive = the rest.

SMILES	PostGolgi yeast	Yeast growth inh	PostGolgi ctrl	Yeast lifespan up
Cc1n[nH]c(C)c1Sc1ccccc1N=Cc1cc(Cl)cc([N+](=O)[O-])c1O	-2	1	16	-8
OC(COc1c(F)cc(Br)cc1F)CN1CCN(c2ccc(F)cc2)CC1 (configuration not stated)	33*	-18	47*	1
CCCCCCNS(=O)(=O)c1nc2nc(C)cc(C)n2n1	0	-30	3	-4
Cc1ccc(C(=O)CC2(O)C(=O)N(Cc3ccccc3)c3ccccc32)o1 (configuration not stated)	0	-22	11	-3
CCOC(=O)C1=C(c2ccccc2)N(C)C(=O)NC1c1ccc(O)c(OC)c1 (configuration not stated)	18	-25	31*	-11
COC(=O)/C=C1\OC(c2ccccc2)=CC1=O	.	-15	.	38*
O=C(OCc1ccc2c(c1)OCO2)c1ccc(S(=O)(=O)N2CCCC2)cc1	-4	-45	17	-10
O=C1NC(=O)C(=C2CCCCCC2)S1	.	-32	.	8
CCC(C)(C)NC(=O)CN(C(=O)CCC(=O)Nc1ccccn1)c1ccc(F)c(Cl)c1	41*	-26	1	6
COc1ccc2c(c1)-c1nc(/N=C/c3c(O)ccc4ccccc34)sc1CC2	.	-55	.	30*
O=C(c1sc2ccccc2c1Cl)N1CCN(c2ccc(F)cc2)CC1	7	-1	45*	-6
COCCn1c(C)cc(C(=O)CSc2ccc3ccccc3n2)c1C	0	-41	31*	-8
CCOC(=O)c1cnc(SCC(=O)c2ccccc2)nc1N	-3	-5	-12	-24
COC(=O)C1CCN(S(=O)(=O)c2ccc(OC)cc2)CC1	-2	-52	9	7
CCCCCCCN=CC1=C(O)CC(c2ccccc2)CC1=O (configuration not stated)	.	-28	.	0
CCC(C)(C)n1nnnc1C(c1ccncc1)N1CCC(Cc2ccccc2)CC1 (configuration not stated)	2	3	14	-2
CC(C)[C@H](NC(=O)c1ccccc1)C(=O)OCC(=O)N1CCCc2ccccc21	.	3	.	-3
O=C(c1cccs1)N1N=C(c2ccccc2)CC1c1ccccc1 (configuration not stated)	1	-44	69*	-1
Cc1cc(NC(=O)c2ccc(S(=O)(=O)N3CCOCC3)cc2)nc2c1c(=O)oc1ccccc12	31*	-42	4	-17
O=C(NCCSCc1ccc(Cl)cc1Cl)c1ccc(CN2CCOCC2)cc1	76*	-9	31*	-28
Cc1ccc(NS(=O)(=O)c2cc(C(=O)NCCSc3ccc(C)cc3)ccc2C)cc1	-9	-6	36*	-23
COC(=O)c1ccc(N2C(=O)CC(NCc3ccccc3)C2=O)cc1 (configuration not stated)	20	-27	2	-2
COc1cc(-c2c(C#N)c(N)nc3c2CCCC3)ccc1O	3	-23	11	-15
O=C1CC(c2cccc(Cl)c2)c2cc3c(cc2N1)CCC3 (configuration not stated)	1	-16	89*	14
CCOC(=O)C(=Cc1cc(=O)c(OC)co1)C(=O)OCC	.	-16	.	35*
SMILES	PostGolgi yeast	Yeast growth inh	PostGolgi ctrl	Yeast lifespan up
Cc1nc2ccccn2c1C(=O)NN=C1C2CC3CC(C2)CC1C3	.	-26	.	38*
COCCN1C(=O)N[C@@H](c2ccccc2)C(C(C)=O)=C1C	.	-36	.	2
CCOc1ccccc1OCCCOc1ccc([N+](=O)[O-])cc1Cl	6	-19	38*	-25
Cc1ccc(/C=C(\NC(=O)c2ccccc2)C(=O)NCCc2ccccn2)o1	.	-14	.	6
Nn1c(Nc2ccccc2)nc2sc3c(c2c1=O)CCC3	11	-74	31*	-16
Cc1nn(C)c(Oc2ccccc2)c1CCNS(=O)(=O)c1ccccc1	-21	-28	38*	-5
O=C(Nc1ccc(F)cc1F)c1cc2n(n1)C(C(F)(F)F)C1CCCCC1N2 (configuration not stated)	1	-38	30*	-10
Cc1cc(C(=O)COc2ncnc3sccc23)c(C)n1C	2	-63	-2	35*
Cc1cc(C(=O)NCc2ccc(C(=O)O)o2)c(C)o1	-1	-28	3	-3
O=C1CC(c2ccc(F)cc2)CC(O)=C1C=NCCN1CCN(C(=O)Nc2ccccc2)CC1 (configuration not stated)	-3	-36	4	90*
O=C1CCCC2=C1C(c1ccsc1)CC(=O)N2c1ccccc1 (configuration not stated)	-8	-12	-9	-8
COc1cccc(C(=O)Nc2nnc(-c3cccs3)s2)c1	-3	-27	9	-3
Cc1ccc(-c2nc(CSCC(=O)NCCCN3CCOCC3)c(C)o2)cc1	7	-21	2	-12
CC(=O)Nc1ccc(C(=O)OCC(=O)N(Cc2ccccc2)C(C)(C)C)cc1	12	-14	10	54*
O=C(NCCc1ccccc1F)C(=O)Nc1nccs1	-11	-37	30*	-1
COc1ccc(C(O)P(=O)(OCC(C)C)OCC(C)C)c(OC)c1 (configuration not stated)	.	-20	.	1
Cc1ccc(Cn2c(SCC(C)C)nc3c2c(=O)n(C)c(=O)n3C)cc1	35*	-41	30	-14
Cn1c(-c2cccc(Br)c2)cnc1NCc1cccnc1	0	-29	0	-7
CN1CCN(S(=O)(=O)c2ccc(Cc3ccc(S(=O)(=O)N4CCN(C)CC4)cc3)cc2)CC1	0	-21	2	5
CCCCC(CC)Cn1c2nc3ccccc3nc2c2c(=N)oc(C)nc21 (configuration not stated)	0	-50	72*	94*
O=S1(=O)CC(O)C(N2CCC(c3ccccc3)CC2)C1 (configuration not stated)	5	-9	45*	-16
COc1ccc2nc3oc(C(=O)N4CCN(c5cccc(Cl)c5)CC4)cc3cc2c1	0	-48	35*	-14
CCOC(=O)C1CCN(C(c2cccc(F)c2)c2sc3nc(C)nn3c2O)CC1 (configuration not stated)	5	-44	37*	-7
CN1c2ccsc2C(O)=C(C(=S)Nc2ccc(F)c(Cl)c2)S1(=O)=O	-6	-27	0	-7
COC(=O)c1oc2ccc(Cl)cc2c1-n1cccc1	-8	-80	22	-10
SMILES	PostGolgi yeast	Yeast growth inh	PostGolgi ctrl	Yeast lifespan up
CCC1Oc2ccc(C)cc2N(CC(=O)NCc2cccc(OC)c2)C1=O (configuration not stated)	15	-36	33*	-2
CCc1nnc(NC(=O)CSc2nnc(COc3ccccc3C)o2)s1	3	-16	-3	9
COc1ccccc1CNC(=O)c1csc(Cc2ccc(Cl)cc2)n1	-3	-87	56*	-2
COCC(C)OC(=O)/C(C#N)=C\c1coc2ccc(C)cc2c1=O (configuration not stated)	.	63*	.	5
CCC(C)Nc1nc2c(c(=O)n(C)c(=O)n2C)n1Cc1ccc(F)cc1 (configuration not stated)	-7	-67	35*	-7
O=C(Nc1ccccn1)NC12CC3CC(CC(C3)C1)C2	11	-51	16	-17
